Values belong to the molecule of their own block, whether it stands above or below them. Activity calls are given as the source filed them. The calls are words filed in the database; no cut-off is given here.
Experiments:
MDA-MB-231 [1] = assay: Cytotoxicity against human MDA-MB-231 cells assessed as decrease in cell viability after 48 hrs by MTS assay; type: functional; conditions: for CC50: MDA-MB-231, 48 h
In short: (§1)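 Cells were seeded at equal numbers and, after 24 h, exposed to compounds (0–30 µM) for 48 h. MTS reagent (20% v/v) was then added for 1–4 h, and OD490 was read. Cell-free medium wells served as blanks. Media were DMEM/F12 + 10% FBS for BT-474; DMEM + 10% FBS for DU-145 and MDA-MB-231; and DMEM + 10% FBS + 2.5% horse serum for MiaPaCa-2. Values are mean ± SD, n=6.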

MIA PaCa-2 [2] = assay: Cytotoxicity against human MIAPaCa2 cells assessed as decrease in cell viability after 48 hrs by MTS assay; type: functional; conditions: for CC50: MIA PaCa-2, 48 h; in short: as §1
BT-474 [3] = assay: Cytotoxicity against human BT474 cells assessed as decrease in cell viability after 48 hrs by MTS assay; type: functional; conditions: for CC50: BT-474, 48 h; in short: as §1
DU-145 [4] = assay: Cytotoxicity against human DU145 cells assessed as decrease in cell viability after 48 hrs by MTS assay; type: functional; conditions: for CC50: DU-145, 48 h; in short: as §1
Erythrocyte = assay: Induction of hemolysis in sheep erythrocytes at 30 uM after 30 mins by spectrophotometric analysis; type: functional, Ovis aries
BT-474 [5] = assay: Disruption of cancer stem cells spheroids derived from human BT474 cells at >=7.5 uM after 3 days by microscopic analysis; type: functional, cell-based
In short: (§2)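 Cancer stem cells were isolated from BT-474 by ALDH1 activity. Equal numbers were seeded in ultra-low-adhesion wells and grown to spheroids. Spheroids were then incubated with or without compounds for 3 days. Spheroid integrity was assessed by light microscopy (×10). Viability was measured in parallel by MTS.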

[6] = Stability in bovine liver extracts assessed as bovine liver glycosidase mediated compound cleavage by TLC analysis; type: ADME, Bos taurus; conditions: cattle
In short: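 A bovine liver glycosidase fraction in 0.05 M sodium citrate pH 5.0 was combined with 0.2 M citrate pH 4.4 buffer, substrate (30 mM stock) and Triton X-100 (10% stock) for solubilization. Controls were no enzyme and a β-D-glucose-based GAEL. After 1 h, methanol was added, the mixture was centrifuged, and the supernatant was analysed by TLC. Run in quadruplicate.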

MIA PaCa-2 [7] = assay: Cytotoxicity against human MIAPaCa2 cells assessed as cell death at 2 to 25 times CC50 after 48 hrs by MTS assay; type: functional
In short: (§3)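 Equal numbers of cells were plated. After 24 h they were exposed to compounds (0–30 µM) for 48 h, then given MTS reagent (20% v/v) for 1–4 h. OD490 was read against cell-free blank wells; mean ± SD of 6 determinations. Media: BT-474 in DMEM/F12 + 10% FBS; DU-145, JIMT-1 and MDA-MB-231 in DMEM + 10% FBS; MiaPaCa-2 in DMEM + 10% FBS + 2.5% horse serum; PC-3 in F12K + 10% FBS; all with penicillin/streptomycin.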

BT-474 [8] = assay: Cytotoxicity against human BT474 cells assessed as cell death at 2 to 25 times CC50 after 48 hrs by MTS assay; type: functional; in short: as §3
DU-145 [9] = assay: Cytotoxicity against human DU145 cells assessed as decrease in cell viability up to 8 uM after 48 hrs in absence of pan-caspase inhibitor QVD-OPh by MTS assay; type: functional, cell-based
In short: (§4)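 DU-145 and JIMT-1 cells (DMEM + 10% FBS) were treated with compounds with or without the pan-caspase inhibitor QVD-OPh (40 µM). Viability was read by MTS: cells were seeded, treated 24 h later for 48 h, given MTS (20% v/v) for 1–4 h, and read at OD490 against cell-free blanks.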

BT-474 [10] = assay: Cytotoxicity against cancer stem cells derived from human BT474 cells assessed as cancer stem cell death at 20 uM after 3 days by MTS assay; type: functional
In short: (§5)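 CSCs were isolated from BT-474 using ALDH1 activity as the stemness marker. They were grown in ultra-low adhesion wells for 4 days to form spheroids. Spheroids were then exposed to compounds (0–20 µM) for 3 days. Viability was read by MTS assay and expressed as % of untreated control.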

JIMT-1 [11] = assay: Cytotoxicity against human JIMT1 cells assessed as decrease in cell viability up to 8 uM after 48 hrs in absence of pan-caspase inhibitor QVD-OPh by MTS assay; type: functional, cell-based; in short: as §4
JIMT-1 [12] = assay: Cytotoxicity against human JIMT1 cells assessed as decrease in cell viability up to 8 uM after 48 hrs in presence of pan-caspase inhibitor QVD-OPh by MTS assay; type: functional, cell-based; in short: as §4
BT-474 [13] = assay: Cytotoxicity against cancer stem cells derived from human BT474 cells assessed as cancer stem cell death at 7.5 uM after 3 days by MTS assay; type: functional; in short: as §5
JIMT-1 [14] = assay: Cytotoxicity against human JIMT1 cells assessed as cell death at 2 to 25 times CC50 after 48 hrs by MTS assay; type: functional; in short: as §3
DU-145 [15] = assay: Cytotoxicity against human DU145 cells assessed as decrease in cell viability up to 8 uM after 48 hrs in presence of pan-caspase inhibitor QVD-OPh by MTS assay; type: functional, cell-based; in short: as §4
MDA-MB-231 [16] = assay: Cytotoxicity against human MDA-MB-231 cells assessed as cell death at 2 to 25 times CC50 after 48 hrs by MTS assay; type: functional; in short: as §3
BT-474 [17] = assay: Disruption of cancer stem cells spheroids derived from human BT474 cells at 20 uM after 3 days by microscopic analysis; type: functional, cell-based; in short: as §2
PC-3 = assay: Cytotoxicity against human PC3 cells assessed as cell death at 2 to 25 times CC50 after 48 hrs by MTS assay; type: functional; in short: as §3
DU-145 [18] = assay: Cytotoxicity against human DU145 cells assessed as cell death at 2 to 25 times CC50 after 48 hrs by MTS assay; type: functional; in short: as §3
BT-474 [19] = assay: Disruption of cancer stem cells spheroids derived from human BT474 cells at 7.5 uM after 3 days by microscopic analysis; type: functional, cell-based
In short: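 Equal numbers of ALDH1-selected BT-474 cancer stem cells were seeded in ultra-low adhesion wells and grown to form spheroids. Spheroids were incubated with or without compound for 3 days. Spheroid integrity was judged by microscopic imaging at ×10.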

Compound: CCCCCCCCCCCCCCCCOC[C@H](CO[C@H]1O[C@H](CO)[C@@H](O)[C@H](O)[C@H]1N)OC
CC50 (MDA-MB-231 [1]): 6 to 10.5 µM | CC50 (MIA PaCa-2 [2]): 6 to 10.5 µM | CC50 (BT-474 [3]): 6 to 10.5 µM | CC50 (DU-145 [4]): 6 to 10.5 µM

Stability [6]: Stable
Compound: CCCCCCCCCCCCCCCCOC[C@H](CO[C@@H]1O[C@H](CO)[C@@H](O)[C@H](O)[C@H]1N)OC
Activity (Erythrocyte): <5% | Activity (BT-474 [5]): Active | CC50 (MDA-MB-231 [1]): 6.5 to 13 µM | CC50 (MIA PaCa-2 [2]): 6.5 to 13 µM | CC50 (BT-474 [3]): 6.5 to 13 µM | CC50 (DU-145 [4]): 6.5 to 13 µM

Compound: COc1cccc2c1C(=O)c1c(O)c3c(c(O)c1C2=O)C[C@@](O)(C(=O)CO)C[C@@H]3O[C@H]1C[C@H](N)[C@H](O)[C@H](C)O1.Cl [DOXORUBICIN HYDROCHLORIDE]
Activity (MIA PaCa-2 [7]): <90% | Activity (BT-474 [8]): <90% | Activity (DU-145 [9]): Active | Activity (BT-474 [10]): 72% | Activity (JIMT-1 [11]): Active | Activity (JIMT-1 [12]): inactive | Activity (BT-474 [13]): 75% | Activity (JIMT-1 [14]): <90% | Activity (DU-145 [15]): inactive | Activity (MDA-MB-231 [16]): <90% | Activity (BT-474 [17]): inactive | Activity (PC-3): <90% | Activity (DU-145 [18]): <90%

Compound: CC[C@@H](C(=O)[C@@H](C)[C@@H](O)[C@H](C)[C@@H]1O[C@@H]([C@@H](CC)C(=O)O)CC[C@@H]1C)[C@H]1O[C@]2(C=C[C@@H](O)[C@]3(CC[C@@](C)([C@H]4CC[C@](O)(CC)[C@H](C)O4)O3)O2)[C@H](C)C[C@@H]1C [SALINOMYCIN]
Activity (BT-474 [10]): 87% | Activity (MDA-MB-231 [1]): Active | Activity (BT-474 [13]): 60% | Activity (MIA PaCa-2 [2]): Active | Activity (BT-474 [19]): inactive | Activity (BT-474 [3]): Active | Activity (DU-145 [4]): Active

— ChEMBL document CHEMBL4007413, “Replacing d-Glucosamine with Its l-Enantiomer in Glycosylated Antitumor Ether Lipids (GAELs) Retains Cytotoxic Effects against Epithelial Cancer Cells and Cancer Stem Cells” (J Med Chem, 2017)
